Shown are actives, neighbours in structure and some others; about 4% of the full set was active somewhere.
TAAR1 antag: human TAAR1 antagonists, primary screen, Fluo-8 calcium fluorescence, CHO RD-HGA16 cells; inhibition, % at 3 µM; antagonist; 1.5% of 360,000 active; AID 624466, 2012; Trace amine-associated receptor 1 (Homo sapiens), Q96RJ0;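 active = inhibition above a per-plate cutoff, the mean inhibition of test compounds on that plate plus 3 SD, cut at about 49% in these data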
Target sequence (Q96RJ0 whole entry, looked up): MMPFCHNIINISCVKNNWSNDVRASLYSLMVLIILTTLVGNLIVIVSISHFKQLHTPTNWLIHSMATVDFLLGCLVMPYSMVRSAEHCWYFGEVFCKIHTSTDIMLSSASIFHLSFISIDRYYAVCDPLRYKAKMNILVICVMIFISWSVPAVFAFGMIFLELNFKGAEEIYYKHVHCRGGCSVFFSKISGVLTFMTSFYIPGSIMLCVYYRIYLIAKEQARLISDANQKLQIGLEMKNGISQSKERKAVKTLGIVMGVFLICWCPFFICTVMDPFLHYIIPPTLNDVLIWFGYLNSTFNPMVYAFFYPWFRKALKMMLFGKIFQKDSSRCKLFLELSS
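Assay system: RD-HGA16 CHO cells with stable hTAAR1 and Gα16 / Reagent: EC80 β-phenethylamine stimulus / Doses: 3 µM, single point / Timing: dye loading 75 min at 37 °C, then 30 min room temperature / Measured by: Fluo-8 intracellular calcium dye fluorescence, real-time kinetic reads / Controls: vehicle wells and EC80 agonist wells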
CHO parental Ca: ATP-evoked calcium signal inhibitors, parental CHO, primary screen, counter-screen for OX1R antagonist project, cell-based, fluorescence, Fluo-8 calcium dye. parental CHO-K1, ATP-induced calcium, Fluo-8 fluorescence. 0.63% of 330,000 active. inhibition, % at 5.6 µM;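 active = inhibition above that plate's mean sample inhibition plus 3 SD, cut at about 26% in these data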
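Material – parental CHO cells · Reagent – ATP stimulus · Compound – single nominal dose of 5.6 µM per compound · Detection – Fluo-8 fluorescence · Read-out basis – percent inhibition of calcium signal · Controls – ATP-challenged DMSO wells low, unchallenged DMSO wells high · Repeats – no replicates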
OX1R antag-1: OX1R (HCRTR1) antagonists, primary screen, fluorescence, CHO/OX1R cells, Fluo-8 calcium, orexin A. Orexin/Hypocretin receptor type 1 (Homo sapiens), O43613. Fluo-8 calcium fluorescence. inhibition, % at 5 µM. 0.43% of 330,000 active. AID 434989, 2010;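 active = inhibition above its plate's threshold, mean inhibition of all tested compounds on the plate plus 3 SD, cut at about 37% in these data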
TAAR1 agonist: human TAAR1 agonists, primary screen, Fluo-8 calcium fluorescence, CHO RD-HGA16 cells; activation, % at 3 µM; AID 624467, 2012; 0.99% of 360,000 active; vehicle wells 0%, saturating PEA agonist 100%;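 active = activation above the mean activation of all test compounds in the run plus 3 SD, cut at about 38% in these data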
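Assay system – CHO-derived RD-HGA16 cells with stable Gα16 and human TAAR1 · Compound dosing – one-point dosing at 3 µM (nominal) · Incubation – 17-24 h seeding, 75 min 37 °C dye, 30 min RT · Measured by – kinetic Fluo-8 calcium fluorescence · Control set – DMSO vehicle as 0%, PEA at EC100 as 100% · Repeats – single well for each compound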
OX1R antag-2: antagonists of human orexin 1 receptor (OX1R). OX1R-expressing cells, FRET antagonist read-out. 1.8% of 330,000 active. AID 485270, 2010. Orexin/Hypocretin receptor type 1 (Homo sapiens), O43613. inhibition, % at 6.6 µM; in the data active = inhibition mostly above about 38%, no sharp cut-off; inactive = mostly below about 40%
nonsel antag count: nonselective antagonists in TAAR1 counter-screen cells, counter-screen for hTAAR1 antagonist project, cell-based, fluorescence, calcium | inhibition, % at 3 µM | shares compounds with TAAR1 antag | 77% of 2,400 active | counterscreen cell line, antagonist mode; in the data active = inhibition above about 22%;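 also: CHO-Ga16 host cells stimulated with ATP at an EC80 level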
TAAR1 antag conf: human TAAR1 antagonists, retest of hits, confirmation, cell-based, fluorescence; AID 651785, 2012; inhibition, % at 3 µM; 40% of 2,400 active; TAAR1-expressing cells, fluorescence antagonist read-out; shares compounds with TAAR1 antag; in the data active = inhibition above about 49%;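 also: CHO-Ga16 host cells challenged with agonist PEA near its EC80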
Ga16 ag counter: calcium activation in Ga16-expressing cells, counter-screen for TAAR1 antagonist project, cell-based, fluorescence; shares compounds with TAAR1 antag; agonist counterscreen; activation, % at 3 µM; 18% of 2,400 active; AID 651953, 2012; in the data active = activation above about 12%
TAAR1 ag count: TAAR1 activation by candidate antagonists – cell-based, fluorescence, counter-screen for TAAR1 antagonist project; shares compounds with TAAR1 antag; activation, % at 3 µM; 2% of 2,400 active; hTAAR1 cell line, agonist mode; AID 651955, 2012; in the data active = activation above about 37%;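 also: CHO cells stably expressing TAAR1 with calcium dye readout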
A number is an active result; n = inactive; x = not tested or not shown.

SMILES	TAAR1 antag	CHO parental Ca	OX1R antag-1	TAAR1 agonist	OX1R antag-2	nonsel antag count	TAAR1 antag conf	Ga16 ag counter	TAAR1 ag count
O=C(NCCc1ccccc1)c1cc(-c2ccccc2)c(N2CCOCC2)s1	n	n	n	n	n	x	x	x	x
O=C(O)COc1ccc(NC(=O)c2ccc3c(c2)C(=O)N(Cc2ccccc2)C3=O)cc1	n	n	n	n	n	x	x	x	x
CCOC(=O)C1CCCN(C(=O)COc2ccc(C(=O)c3ccccc3)cc2)C1 (stereo not given)	n	x	x	n	x	x	x	x	x
CCOC(=O)c1c(C)[nH]c(C(=O)COC(=O)C2(C)CC2(Cl)Cl)c1C (stereo not given)	71	n	n	n	n	45	74	n	n
CCn1c(=NC(=O)c2cccc(N3C(=O)CCC3=O)c2)sc2c(C)ccc(OC)c21	60	n	n	n	n	30	n	n	n
CC1(C)N=C(SCC(=O)Nc2ccc(Cl)cc2)C(c2ccc(Cl)cc2)=N1	68	n	n	n	n	27	n	n	n
O=C(Nc1c2c(nn1-c1ccccc1)CS(=O)C2)c1ccc(S(=O)(=O)N2CCOCC2)cc1 (stereo not given)	51	n	n	n	n	n	n	n	n
COc1ccc(CNC(=O)C(c2ccco2)N(Cc2cccs2)C(=O)Cc2cccs2)cc1 (stereo not given)	75.0	n	n	n	n	34.6	62.7	n	n
O=C(c1cc(-c2ccccc2O)on1)N1CCc2ccccc2C1	n	n	n	n	n	x	x	x	x
O=C(Nc1cccc(-c2nc3ccccc3o2)c1)c1ccc(N2C(=O)C3C4C=CC(C4)C3C2=O)cc1 (stereo not given)	63	n	n	n	n	39	58	n	n
Cc1ccc(S(=O)(=O)N(C)C)cc1NC(=O)COC(=O)CSc1ccccc1	n	n	n	n	n	x	x	x	x
O=C(Nc1cccnc1)c1cc(-c2cccc(Br)c2)nc2ccccc12	65	n	n	n	n	27	n	n	n
COc1cccc(NC(=O)Nc2ccc(C(C)(C)C)cc2)c1	87	x	x	n	x	51	76	14	n
CCOC(=O)C1CCCN(c2c(C(=O)c3ccccc3)cnc3ccc(OC)cc23)C1 (stereo not given)	86	n	n	n	n	n	66	n	n
O=C(CNC(=O)c1ccccc1F)NCCN1C(=O)S/C(=C\c2ccccc2Cl)C1=O	n	n	n	n	n	x	x	x	x
C[C@]12Cc3ccccc3C1CC1=N[C@@H](c3ccccn3)O[C@@]13C[C@@H]2C(=O)N3C1CCN(Cc2ccccc2)CC1 (stereo not given in full)	n	x	x	n	x	x	x	x	x
Fc1ccccc1COc1ccc(Br)cc1CNCc1ccncc1	74.9	n	n	n	n	40.5	62.5	11.5	n
Cc1ccc(C(=O)Nc2cccc(C(=O)N/N=C/c3ccc(F)cc3)c2)cc1	63	n	n	n	n	37	53	n	n
CC(C)COc1ccc(C(=O)NNC(=O)c2ccc(=O)[nH]c2)cc1	103	n	n	n	n	n	n	n	n
Cc1nc2c(OCc3ccc(F)cc3)cccn2c1N(C)C(=O)CCC1CCCC1	n	x	x	n	x	x	x	x	x
CC(=O)c1cccc(NC(=O)C2Cc3c(-c4cccc(F)c4)ccnc3O2)c1 (stereo not given)	n	x	x	n	x	x	x	x	x
O=C(NCC1CCCO1)C(c1cccs1)N(Cc1ccccc1Cl)C(=O)c1ccc(-c2ccccc2)[nH]1 (stereo not given)	n	n	n	n	n	x	x	x	x
COc1ccc(NC(=O)CN(c2ccc(OC)cc2)S(=O)(=O)c2ccc(OC)c(OC)c2)cc1	51	n	n	n	n	23	n	n	n
O=C(COc1ccc(Cl)cc1)Nc1ccc(C(=O)NCc2cccnc2)cc1	x	n	n	x	n	x	x	x	x
CN(C)c1ccc(C(C(=O)NCC2CCCO2)N(Cc2ccccc2)C(=O)c2snc(C(N)=O)c2N)cc1 (stereo not given)	65.3	n	n	n	n	32.8	56.7	13.3	n
SMILES	TAAR1 antag	CHO parental Ca	OX1R antag-1	TAAR1 agonist	OX1R antag-2	nonsel antag count	TAAR1 antag conf	Ga16 ag counter	TAAR1 ag count
COc1ccc(CNC(=O)C(c2cccs2)N(Cc2ccco2)C(=O)Cc2cccs2)cc1 (stereo not given)	67.3	n	n	n	n	30.2	n	n	n
O=C(O)c1ccccc1-c1ccc(C=c2sc3nc4cc(Br)cnc4n3c2=O)o1	n	x	x	n	x	x	x	x	x
COc1cccc(N2CCN(CC(=O)C34CC5CC(CC(C5)C3)C4)CC2)c1	n	n	n	n	n	x	x	x	x
CCCc1c(-c2cccc(Cl)c2)ncn1Cc1ccccc1OC	n	x	x	n	x	x	x	x	x
Nc1nc2c(ncn2[C@@H]2O[C@H](C(=O)NCCCN3CCCC3=O)[C@@H](O)[C@H]2O)c(=O)[nH]1	n	x	x	n	x	x	x	x	x
COc1ccc(CN(Cc2ccccn2)C(=O)CN2C(=O)COc3ccccc32)cc1	x	n	n	x	n	x	x	x	x
COC(=O)c1cc2c(c3c4cc(C)ccc4n(S(=O)(=O)c4ccc(OC)cc4)c13)C(=O)N(Cc1ccccc1)C2	n	x	x	n	x	x	x	x	x
COc1cccc(C(=O)Nc2ccc3c(c2)CCCN3C(=O)c2cccs2)c1OC	50	n	n	n	n	24	n	n	n
COc1cccc(N2C(=O)C3ON(c4ccccc4)C(c4cccs4)C3C2=O)c1 (stereo not given)	54	n	n	n	n	24	n	n	n
C=CCNC(=O)/C(C#N)=C/c1cn(-c2ccccc2)nc1-c1cccs1	n	n	n	n	n	x	x	x	x
CCOC(=O)c1cc2c(N)c(C(=O)c3cc(C#N)c(SC)nc3C)sc2nc1C	68	n	n	n	n	31	n	n	n
Cc1ccc(C(=O)Nc2cccc(C(=O)N/N=C/c3ccccc3F)c2)cc1	65	n	n	n	n	30	n	n	n
CCOc1ccccc1NC(=O)c1cc(-c2cc(OC)c(OC)c(OC)c2)nc2ccccc12	59	n	n	n	n	29	51	n	n
CC1Cc2ccccc2N1S(=O)(=O)c1cccc(C(=O)N2CCCCC2)c1 (stereo not given)	n	x	x	n	x	x	x	x	x
CCOC(=O)c1ccc2ncc(C(=O)OCC)c(NCCN3CCOCC3)c2c1	n	n	n	n	n	x	x	x	x
